Data as given in ChEMBL document CHEMBL1143835, “Antipropionibacterial activity of BAL19403, a novel macrolide antibiotic” (2007).
In brackets after ≈: the same amount, converted by molar mass.

Experiments:
[1] = system: Cutibacterium acnes; assay: Antibacterial activity against drug-resistant Propionibacterium acnes EG7NS after 72 hrs; assay type: functional
Summary of the method: (§1)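 MBC for P. acnes followed MIC assays by standard methodology. Samples were plated on Wilkins-Chalgren agar, incubated anaerobically in GENbox jars at 35 to 37°C, and examined for growth after 72 h.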

[2] = system: Staphylococcus aureus; assay: Antibacterial activity against methicillin-resistant Staphylococcus aureus after 20 to 24 hrs by broth microdilution method
[3] = system: Corynebacterium diphtheriae; assay: Antibacterial activity against Corynebacterium diphtheriae after 48 hrs by broth microdilution method; assay type: functional
Summary of the method: (§2)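 Broth microdilution per CLSI in cation-adjusted Mueller-Hinton broth supplemented with 0.5% (vol/vol) Tween 80. Plates incubated at 35°C in ambient air for 44 to 48 h, then read visually. MICs in μg/ml; a geometric mean MIC was calculated across the corynebacterial strains.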

[4] = system: Cutibacterium acnes; assay: Antibacterial activity against drug-resistant Propionibacterium acnes P429:1 (SC) after 48 hrs by broth microdilution method; assay type: functional
Summary of the method: (§3)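 Broth microdilution MIC in Wilkins-Chalgren broth without lysed horse blood, following CLSI anaerobe guidelines. Plates were held in anaerobic jars with atmosphere generators (O2 <0.1% by 2.5 h, CO2 >15% by 24 h) at 35 to 37°C for 48 h. Growth was read with an illuminated plate reader and magnifying mirror.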

[5] = system: Cutibacterium acnes; assay: MBC/MIC ratio of Propionibacterium acnes SW3CD; assay type: functional
Summary of the method: (§4)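 MIC by CLSI broth microdilution in Wilkins-Chalgren broth in anaerobic jars (O2 <0.1%, CO2 >15%), read after 48 h at 35–37°C on an illuminated plate reader. For MBC, samples were plated onto Wilkins-Chalgren agar and incubated anaerobically for 72 h at 35–37°C before growth was scored.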

[6] = system: Cutibacterium acnes; assay: Antibacterial activity against drug-resistant Propionibacterium acnes OK8/97 after 48 hrs by broth microdilution method; assay type: functional; summary of the method: as §3
[7] = system: Cutibacterium acnes; assay: Antibacterial activity against drug-resistant Propionibacterium acnes P95 after 72 hrs; assay type: functional; summary of the method: as §1
[8] = Antibacterial activity against Streptococcus dysgalactiae subsp. dysgalactiae after 48 hrs by broth microdilution method; assay type: functional
[9] = system: Cutibacterium acnes; assay: Antibacterial activity against drug-resistant Propionibacterium acnes SW54EA after 48 hrs by broth microdilution method; assay type: functional; summary of the method: as §3
[10] = system: Cutibacterium acnes; assay: Antibacterial activity against drug-resistant Propionibacterium acnes EG7NS after 48 hrs by broth microdilution method; assay type: functional; summary of the method: as §3
[11] = system: Cutibacterium acnes; assay: Antibacterial activity against drug-resistant Propionibacterium acnes SW11 after 48 hrs by broth microdilution method; assay type: functional; summary of the method: as §3
[12] = system: Streptococcus equi subsp. zooepidemicus; assay: Antibacterial activity against Streptococcus equi subsp. zooepidemicus after 48 hrs by broth microdilution method; assay type: functional
[13] = system: Cutibacterium acnes; assay: Antibacterial activity against drug-resistant Propionibacterium acnes SW10 after 48 hrs by broth microdilution method; assay type: functional; summary of the method: as §3
[14] = system: Cutibacterium acnes; assay: Antibacterial activity against drug-resistant Propionibacterium acnes GE4E after 48 hrs by broth microdilution method; assay type: functional; summary of the method: as §3
[15] = system: Cutibacterium acnes; assay: Antibacterial activity against drug-resistant Propionibacterium acnes SW26 after 48 hrs by broth microdilution method; assay type: functional; summary of the method: as §3
[16] = system: Cutibacterium acnes; assay: Antibacterial activity against drug-resistant Propionibacterium acnes FG7E after 48 hrs by broth microdilution method; assay type: functional; summary of the method: as §3
[17] = system: Staphylococcus aureus; assay: Antibacterial activity against methicillin-susceptible Staphylococcus aureus after 48 hrs by broth microdilution method; assay type: functional
[18] = system: Cutibacterium acnes; assay: Antibacterial activity against drug-resistant Propionibacterium acnes P429:1 (BC) after 48 hrs by broth microdilution method; assay type: functional; summary of the method: as §3
[19] = system: Cutibacterium acnes; assay: Antibacterial activity against drug-resistant Propionibacterium acnes EG3NS after 48 hrs by broth microdilution method; assay type: functional; summary of the method: as §3
[20] = system: Cutibacterium acnes; assay: Antibacterial activity against drug-resistant Propionibacterium acnes SW3CD after 72 hrs; assay type: functional; summary of the method: as §1
[21] = system: Cutibacterium acnes; assay: Antibacterial activity against drug-resistant Propionibacterium acnes P425:1 after 48 hrs by broth microdilution method; assay type: functional; summary of the method: as §3
[22] = system: Cutibacterium acnes; assay: Antibacterial activity against drug-resistant Propionibacterium acnes SP64E after 48 hrs by broth microdilution method; assay type: functional; summary of the method: as §3
[23] = system: Cutibacterium acnes; assay: MBC/MIC ratio of Propionibacterium acnes EG7NS; assay type: functional; summary of the method: as §4
[24] = system: Propionibacterium granulosum; assay: Antibacterial activity against drug-resistant Propionibacterium granulosum QK6/92 after 48 hrs by broth microdilution method
[25] = system: Cutibacterium acnes; assay: Antibacterial activity against drug-resistant Propionibacterium acnes P401:5 after 48 hrs by broth microdilution method; assay type: functional; summary of the method: as §3
[26] = system: Corynebacterium minutissimum; assay: Antibacterial activity against Corynebacterium minutissimum after 48 hrs by broth microdilution method; assay type: functional; summary of the method: as §2
[27] = system: Cutibacterium acnes; assay: Antibacterial activity against drug-resistant Propionibacterium acnes GE46EB after 48 hrs by broth microdilution method; assay type: functional; summary of the method: as §3
[28] = system: Cutibacterium acnes; assay: Antibacterial activity against drug-resistant Propionibacterium acnes P:413 after 48 hrs by broth microdilution method; assay type: functional; summary of the method: as §3
[29] = system: Propionibacterium granulosum; assay: Antibacterial activity against drug-resistant Propionibacterium granulosum NCTC-11865 after 48 hrs by broth microdilution method; assay type: functional; conditions: Cutibacterium granulosum, NCTC-11865, 48 h; summary of the method: as §3
[30] = system: Cutibacterium acnes; assay: Antibacterial activity against drug-resistant Propionibacterium acnes P322:2 after 48 hrs by broth microdilution method; assay type: functional; summary of the method: as §3
[31] = system: Cutibacterium acnes; assay: MBC/MIC ratio of Propionibacterium acnes SW101T; assay type: functional; summary of the method: as §4
[32] = system: Cutibacterium acnes; assay: Antibacterial activity against drug-resistant Propionibacterium acnes SW101T after 48 hrs by broth microdilution method; assay type: functional; summary of the method: as §3
[33] = system: Staphylococcus epidermidis; assay: Antibacterial activity against Staphylococcus epidermidis after 48 hrs by broth microdilution method; assay type: functional
[34] = system: Cutibacterium acnes; assay: Antibacterial activity against drug-resistant Propionibacterium acnes SW16 after 48 hrs by broth microdilution method; assay type: functional; summary of the method: as §3
[35] = system: Streptococcus pyogenes; assay: Antibacterial activity against Streptococcus pyogenes after 20 to 24 hrs by broth microdilution method
[36] = system: Cutibacterium acnes; assay: Antibacterial activity against drug-resistant Propionibacterium acnes SW17 after 48 hrs by broth microdilution method; assay type: functional; summary of the method: as §3
[37] = system: Cutibacterium acnes; assay: Antibacterial activity against drug-resistant Propionibacterium acnes SW101CDA after 48 hrs by broth microdilution method; assay type: functional; summary of the method: as §3
[38] = system: Corynebacterium amycolatum; assay: Antibacterial activity against Corynebacterium amycolatum after 48 hrs by broth microdilution method; assay type: functional; summary of the method: as §2
[39] = system: Cutibacterium acnes; assay: Antibacterial activity against drug-resistant Propionibacterium acnes SW3CD after 48 hrs by broth microdilution method; assay type: functional; summary of the method: as §3
[40] = system: Cutibacterium acnes; assay: Antibacterial activity against drug-resistant Propionibacterium acnes P95 after 48 hrs by broth microdilution method; assay type: functional; summary of the method: as §3
[41] = system: Cutibacterium acnes; assay: Antibacterial activity against drug-resistant Propionibacterium acnes D-04/97 after 48 hrs by broth microdilution method; assay type: functional; summary of the method: as §3
[42] = system: Staphylococcus aureus; assay: Antibacterial activity against borderline oxacillin-resistant Staphylococcus aureus after 20 to 24 hrs by broth microdilution method
[43] = system: Cutibacterium acnes; assay: MBC/MIC ratio of Propionibacterium acnes P95; assay type: functional; summary of the method: as §4
[44] = system: Corynebacterium jeikeium; assay: Antibacterial activity against Corynebacterium jeikeium after 48 hrs by broth microdilution method; assay type: functional; summary of the method: as §2
[45] = system: Cutibacterium acnes; assay: Antibacterial activity against drug-resistant Propionibacterium acnes EG13NS after 48 hrs by broth microdilution method; assay type: functional; summary of the method: as §3

SMILES: CCC[C@@H]1C[C@@H](C(=O)N[C@@H]([C@H]2O[C@H](SC)[C@H](O)[C@@H](O)[C@H]2O)[C@H](C)Cl)N(C)C1 [CLINDAMYCIN]
- MBC [1]: > 32 µg/mL
- MIC [2]: 1.16 µg/mL (≈ 2.73 µM)
- MIC [3]: 7.97 µg/mL (≈ 18.8 µM)
- MIC [4]: 4 µg/mL (≈ 9.41 µM)
- Ratio [5]: >4
- MIC [6]: 0.125 µg/mL (≈ 0.294 µM)
- MBC [7]: 32 µg/mL (≈ 75.3 µM)
- MIC [8]: 0.12 µg/mL (≈ 0.282 µM)
- MIC [9]: 32 µg/mL (≈ 75.3 µM)
- MIC [10]: ≤ 0.06 µg/mL
- MIC [11]: 0.5 µg/mL (≈ 1.18 µM)
- MIC [12]: 0.11 µg/mL (≈ 0.259 µM)
- MIC [13]: 0.125 µg/mL (≈ 0.294 µM)
- MIC [14]: > 512 µg/mL
- MIC [15]: ≤ 0.06 µg/mL
- MIC [16]: ≥ 32 µg/mL
- MIC [17]: 1.16 µg/mL (≈ 2.73 µM)
- MIC [18]: 8 µg/mL (≈ 18.8 µM)
- MIC [19]: 0.25 µg/mL (≈ 0.588 µM)
- MBC [20]: > 32 µg/mL
- MIC [21]: 512 µg/mL (≈ 1200 µM)
- MIC [22]: > 512 µg/mL
- Ratio [23]: >=533
- MIC [24]: 1 µg/mL (≈ 2.35 µM)
- MIC [25]: 1 µg/mL (≈ 2.35 µM)
- MIC [26]: 7.97 µg/mL (≈ 18.8 µM)
- MIC [27]: 512 µg/mL (≈ 1200 µM)
- MIC [28]: ≤ 0.06 µg/mL
- MIC [29]: ≤ 0.06 µg/mL
- MIC [30]: 4 µg/mL (≈ 9.41 µM)
- Ratio [31]: >2
- MIC [32]: 256 µg/mL (≈ 602 µM)
- MIC [33]: 1.12 µg/mL (≈ 2.64 µM)
- MIC [34]: ≤ 0.06 µg/mL
- MIC [35]: 0.07 µg/mL (≈ 0.165 µM)
- MIC [36]: ≤ 0.06 µg/mL
- MIC [37]: ≥ 512 µg/mL
- MIC [38]: 7.97 µg/mL (≈ 18.8 µM)
- MIC [39]: 8 µg/mL (≈ 18.8 µM)
- MIC [40]: 0.5 µg/mL (≈ 1.18 µM)
- MIC [41]: 0.125 µg/mL (≈ 0.294 µM)
- MIC [42]: 1.16 µg/mL (≈ 2.73 µM)
- Ratio [43]: >64
- MIC [44]: 7.97 µg/mL (≈ 18.8 µM)
- MIC [45]: ≤ 0.06 µg/mL
